According to ChEMBL document CHEMBL1123517, “Synthesis and antiallergic activity of a novel series of 5-lipoxygenase inhibitors” (J Med Chem, 1986):

Assays:
[1] = tested on: Cavia porcellus; assay: In vivo inhibition of ovalbumin induced bronchoconstriction in guinea pig by 50 mg/kg 10 min prior to challenge.; assay type: functional
Outline: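 Male Hartley guinea pigs (350–600 g) sensitized to OA (5 mg ip + 5 mg sc), used 3–5 weeks later under pentobarbital (50 mg/kg ip), artificially ventilated. Indomethacin 10 mg/kg iv 9 min before challenge, chlorpheniramine 1.0 mg/kg iv 1 min later. Drug 50 mg/kg id 10 min before aerosolized 1% OA; controls saline.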

[2] = molecular target: T1, Polyunsaturated fatty acid 5-lipoxygenase (Rattus norvegicus, UniProt P12527); assay: In vitro for inhibition of 5-HETE production in isolated rat polymorphonuclear leukocytes (PMNs); assay type: functional
T1 sequence (P12527 whole entry): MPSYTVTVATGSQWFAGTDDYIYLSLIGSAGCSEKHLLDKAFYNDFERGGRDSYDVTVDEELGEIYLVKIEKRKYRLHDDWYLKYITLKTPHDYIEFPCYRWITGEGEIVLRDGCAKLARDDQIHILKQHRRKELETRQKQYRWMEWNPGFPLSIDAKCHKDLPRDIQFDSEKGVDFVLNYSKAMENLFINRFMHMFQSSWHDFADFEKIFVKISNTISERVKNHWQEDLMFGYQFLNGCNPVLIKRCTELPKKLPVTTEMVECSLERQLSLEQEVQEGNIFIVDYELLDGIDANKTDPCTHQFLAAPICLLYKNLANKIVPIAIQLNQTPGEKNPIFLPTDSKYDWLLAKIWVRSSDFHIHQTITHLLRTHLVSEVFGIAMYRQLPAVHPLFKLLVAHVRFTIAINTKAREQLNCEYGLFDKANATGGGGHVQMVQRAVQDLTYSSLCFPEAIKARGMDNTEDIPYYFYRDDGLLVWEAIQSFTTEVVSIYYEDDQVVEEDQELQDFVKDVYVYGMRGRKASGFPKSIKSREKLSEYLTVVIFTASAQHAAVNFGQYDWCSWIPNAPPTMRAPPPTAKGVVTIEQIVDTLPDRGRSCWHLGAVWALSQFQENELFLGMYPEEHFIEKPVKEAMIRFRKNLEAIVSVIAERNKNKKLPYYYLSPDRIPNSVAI
Outline: (§1)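 Peritoneal PMNs from female Wistar rats (150–250 g) given 6% glycogen ip; harvested at 24 h by lavage, resuspended at 2×10^7 cells/mL in HBSS with Ca2+/Mg2+ and 10 mM L-cysteine. Drug or vehicle preincubated 10 min at 37 °C; then A23187 (10 μM) plus 0.5 μCi [14C]arachidonic acid for 10 min. Stopped at pH 3.5, ether-extracted; IC50 per metabolite by nonlinear regression.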

[3] = molecular target: T1, Polyunsaturated fatty acid 5-lipoxygenase; assay: In vitro for inhibition of LTB4 (leukotriene B4) production in isolated rat polymorphonuclear leukocytes (PMNs).; assay type: functional; outline: as §1
[4] = species on record: Rattus norvegicus; assay: Compound was tested in vitro for inhibition of 5-HETE production in isolated rat polymorphonuclear leukocytes (PMNs) at 50 uM; assay type: functional
[5] = species on record: Cavia porcellus; assay: Competitive inhibition of LTD4-induced contraction of isolated guinea pig tracheal spiral strips

Structure (SMILES) | inhibition in vivo at 50 mg/kg [1] [%] | IC50 [2] [µM] | IC50 [3] [µM] | inhibition at 50 µM [4] [%] | pKB [5]
CCCc1c(OCc2cccc(NC(=O)CC(=O)OC)c2)ccc(C(C)=O)c1O | 24.8 |  |  |  | 
CCCCCCc1ccc(OCc2cccc(NC(=O)CC(=O)OC)c2)cc1OC | -0.2 | 1.59 | 1.7 |  | 
COC(=O)C(=O)Nc1cccc(COc2ccc(C(C)=O)c(O)c2)c1 | 0.1 | 25.1 | 39.5 |  | 
CCCCCC(=O)c1ccc(OCc2cccc(NC(=O)CCC(=O)OC)c2)cc1O | 0 |  |  |  | 
COC(=O)CC(=O)Nc1cccc(COc2ccc(C(C)=O)cc2)c1 | 37.2 |  |  | < 50 | 
CCc1ccc(OCc2cccc(NC(=O)CC(=O)OC)c2)cc1OC | 0.2 |  |  |  | 
COC(=O)C1CC(=O)N(c2cccc(COc3ccc(C(C)=O)c(F)c3)c2)C1 (configuration not stated) |  | 5.35 | 20.4 |  | 
COC(=O)CC(=O)Nc1cccc(COc2cccc(OC)c2)c1 |  |  |  | < 50 | 
COC(=O)CCCC(=O)Nc1cccc(COc2ccc(C(C)=O)c(F)c2)c1 | 0 |  |  |  | 
COC(=O)CCC(=O)Nc1cccc(COc2ccc(C(C)=O)c(O)c2)c1 | 37.9 |  |  |  | 
COC(=O)CCCC(=O)Nc1cccc(COc2ccc(C(C)=O)c(O)c2)c1 | -0.1 | 32.7 | 39.3 |  | 
COC(=O)CCC(=O)Nc1cccc(COc2ccc(C(C)=O)c(OC)c2)c1 | 0.11 |  |  |  | 
CCCCCC(=O)c1ccc(OCc2cccc(NC(=O)CCC(=O)OC)c2)cc1OC | 0 | 3.71 | 3.87 |  | 
CCCCCCc1ccc(OCc2cccc(NC(=O)CCC(=O)OC)c2)cc1OC | 0.2 |  |  |  | 
CCCCCC(=O)c1ccc(OCc2cccc(NC(=O)CC(=O)OC)c2)cc1O | -0.5 |  |  |  | 
COC(=O)CC(=O)Nc1cccc(COc2ccc(C(C)=O)c(F)c2)c1 | 0 | 25.5 | 22.5 |  | 
COC(=O)C(=O)Nc1cccc(COc2ccc(C(C)=O)c(F)c2)c1 | 57.3 |  |  |  | 
CCCCCC(=O)c1ccc(OCc2cccc(NC(=O)CC(=O)OC)c2)cc1OC | 0 |  |  |  | 
CCCc1c(OCCCCc2nnn[nH]2)ccc(C(C)=O)c1O [TOMELUKAST] | 78.8 | 41 | 21.6 |  | 
COC(=O)CCC(=O)Nc1cccc(COc2ccc(C(C)=O)c(F)c2)c1 | 20.8 |  |  |  | 
COC(=O)CC(=O)Nc1cccc(COc2ccc(C(C)=O)c(OC)c2)c1 | 64.3 |  |  |  | 
COC(=O)CC(=O)Nc1cccc(COc2ccc(C(C)=O)c(O)c2)c1 | 61.4 | 14.2 | 11.7 |  | 4.94
CCc1ccc(OCc2cccc(NC(=O)CCC(=O)OC)c2)cc1OC | 0.2 | 5.6 | 7.09 |  | 
